Compound activity deposited in PubChem by Broad Institute.
In the library only some 2.5% were active in any assay of this set; here they are far more common.
EWS-Fli inh = EWS/Fli-driven NR0B1 reporter inhibitors, primary screen, A673 cells, NR0B1 luciferase, luminescence, MLPCN library; viability-normalised; inhibition, % at 12.6 µM; 350,000 compounds, 0.67% hits;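 active = mean inhibition of at least 50% after viability correction, with every replicate also passing that limit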;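 also: firefly luciferase signal divided by Alamar Blue viability fluorescence both relative to DMSO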
Env fusion inh = inhibitors of HIV-1 Env-driven cell-cell fusion, primary screen, HeLa-JRFL effector, CEM21 target cells, luciferase. inhibition, % at 12.3 µM. 360,000 compounds, 1.1% hits;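 active = mean replicate inhibition score of at least 50 and every replicate individually at or above 50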
AF4-AF9 inh = inhibitors of AF4 peptide binding to AF9, primary screen, biochemical, AlphaScreen, biotin-AF4 peptide, FLAG-AF9, single point; inhibition, % at 10 µM; 350,000 compounds, 0.47% hits;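 active = every replicate reaching a set inhibition limit, whatever the replicate mean, cut at about 25% in these data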
Target sequence (P42568 whole entry, looked up): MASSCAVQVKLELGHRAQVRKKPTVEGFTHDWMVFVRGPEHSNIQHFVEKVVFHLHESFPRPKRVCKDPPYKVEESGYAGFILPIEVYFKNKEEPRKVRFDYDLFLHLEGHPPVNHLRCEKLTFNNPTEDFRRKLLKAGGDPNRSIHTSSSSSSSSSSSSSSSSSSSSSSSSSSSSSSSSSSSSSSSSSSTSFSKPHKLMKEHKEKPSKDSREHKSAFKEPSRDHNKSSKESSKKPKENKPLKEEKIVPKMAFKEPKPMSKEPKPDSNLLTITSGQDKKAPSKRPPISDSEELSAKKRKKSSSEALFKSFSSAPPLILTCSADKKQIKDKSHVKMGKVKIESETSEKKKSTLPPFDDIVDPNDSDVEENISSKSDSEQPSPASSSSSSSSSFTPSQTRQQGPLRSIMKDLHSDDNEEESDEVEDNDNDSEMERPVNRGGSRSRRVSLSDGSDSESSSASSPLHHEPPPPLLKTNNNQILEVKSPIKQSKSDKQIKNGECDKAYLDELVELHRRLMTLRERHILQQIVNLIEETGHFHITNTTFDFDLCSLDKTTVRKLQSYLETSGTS
FN deposition inh = inhibitors of fibronectin matrix deposition, primary screen, AH1F cells, Alexa488-fibronectin fluorescence, plate reader; AH1F fibroblasts, overnight; inhibition, % at 12.6 µM; 350,000 compounds, 0.086% hits; AID 743247, 2014;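 active = mean inhibition across replicates of 30% or more, regardless of how many single replicates reach that level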
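Schedule: 1 h cell adhesion before compound, then overnight fibronectin incubation; test system: AH1F fibroblast monolayer depositing Alexa488-labelled fibronectin into matrix; quantity: 10000 AH1F cells per well; probe or stimulus: fluorescent fibronectin at 24 nM final; signal: fluorescence, ex 485 nm, em 525 nm; evaluation: percent inhibition as loss of matrix-bound fibronectin fluorescence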
Glyco luc inh = increase of ERlucT glycosylation luciferase signal, primary screen, N-linked glycosylation inhibitor project, D54 ERlucT cells, luminescence, set 2; reporter increase, % at 12.5 µM; 360,000 compounds, 0.23% hits; AID 588692, 2011; D54 ERlucT glycosylation luciferase reporter, 24 h; percent of 100 nM tunicamycin response;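 active = mean luciferase reporter signal, scaled so untreated is 0 and the glycosylation-blocking control 100, at or above a set limit in every replicate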;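 also: luciferase carries N-glycosylation sites so blocking glycosylation raises the light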
PAX8 inh HTS = inhibitors of PAX8-driven TPO luciferase reporter, primary screen, RMG-I cells, single concentration | SteadyGlo, 24 h | inhibition, % at 12.6 µM | 360,000 compounds, 1.2% hits;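 active = mean replicate inhibition at least 60% with every replicate also reaching 60%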;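 also: luciferase light reporting Pax8 driven TPO promoter activity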
Numbers stand for hits; - = inactive; ? = inconclusive; . = no result shown; ! = not confirmed by another sample; [ ] = dose if it differs, or a comment.

SMILES | EWS-Fli inh | Env fusion inh | AF4-AF9 inh | FN deposition inh | Glyco luc inh | PAX8 inh HTS
CCOC(=O)[C@]12CCC=C1N(Cc1cccc3ccccc13)C(=O)[C@H](CC(=O)NCC13CC4CC(CC(C4)C1)C3)C2 | - | - | - | - | . | -
Cc1ccc(S(=O)(=O)Nc2ccc3c(c2)CC(=O)N([C@H](C)CO)C[C@H](C)[C@@H](CN(C)C(=O)Nc2c(C)noc2C)O3)cc1 | - | - | - | . | . | -
COc1ccc(C2=Nn3c(nnc3-c3ccco3)SC2)cc1 | . | - | . | - | 25.3 | .
CCNC(=O)C[C@@H]1CC[C@@H](NC(=O)C2CCOCC2)[C@H](CO)O1 | - | - | - | . | . | -
O=C(C[C@@H]1CC[C@H]2[C@@H](COC[C@@H](O)CN2Cc2ccc(Oc3ccccc3)cc2)O1)N1CCN(c2ccccc2)CC1 | - | 59.0[16.7 µM] | - | - | . | 64.3
COCC(=O)Nc1ccc2c(c1)C(=O)N(C)C[C@@H](OC)[C@H](C)CN(Cc1cccc(F)c1)[C@H](C)CO2 | - | . | - | - | . | -
N#CC1c2ccccc2C=CN1C(=O)N(c1ccccc1)c1ccccc1 (stereo not drawn) | - | - | - | - | - | 78
COc1cccc(/C=C2\SC(=S)N(CCCC(=O)NC3=NCCS3)C2=O)c1 | . | - | - | - | - | .
COc1ccc(-c2nn(-c3ccccc3)cc2/C=N/N2C(=O)CSC2=S)cc1 | . | 67 | . | - | - | .
COc1cc(-c2cc3nc(NCCc4ccncc4)ccn3n2)cc(OC)c1OC | - | - | - | - | 28 | -
Cc1nc(SCC(=O)N(C)C2CCS(=O)(=O)C2)c2ccccc2n1 (stereo not drawn) | - | - | - | . | - | -
Cc1cc(C)c(S(=O)(=O)c2c(C)cccc2C)c(OCC(C)C)n1 | . | 78 | . | - | - | .
Brc1ccc(N/N=C(/N=Nc2nn[nH]n2)c2ccccc2)cc1 | - | - | 41 | - | - | -
Cc1cccc2c(N)c3c(nc12)N(C)CC3 | - | - | - | - | 30 | -
COCC(=O)N1CC2(CCN(Cc3ccccc3Cl)CC2)c2c([nH]c3cc(OC)ccc23)[C@@H]1CO | - | . | - | . | . | -
COc1cc(-c2cnc3c(NC=O)cc(-c4ccc(S(C)(=O)=O)cc4)cn23)cc(OC)c1OC | - | - | - | - | - | 62
O=C(NC(=S)Nc1cccc(S(=O)(=O)NC2=NCCC2)c1)c1cc(-c2ccco2)nc2ccccc12 | 57 | - | - | - | - | -
CN(c1cc2c(c3c1ccn3C)C1CCC2O1)C1CCCCC1 (stereo not drawn) | - | - | 32.2 | - | - | -
CN(C)CCCNC(=O)C[C@@H]1CC[C@H]2[C@@H](COC[C@H](O)CN2Cc2cccc(Cl)c2)O1 | - | . | - | - | . | -
C/C=C/COC(=O)c1[nH]c2c(c1C)C(=O)CC(c1ccco1)C2 (stereo not drawn) | - | - | - | - | - | -
Cc1noc(C)c1NC(=O)N(C)C[C@@H]1OCCCC[C@@H](C)Oc2ccc(NS(=O)(=O)c3c(C)noc3C)cc2C(=O)N([C@H](C)CO)C[C@@H]1C | - | - | - | . | . | -
CCn1c(-c2ccc(C)cc2)nn(CC(=O)NCCc2ccccc2)c1=S | . | 76 | . | - | - | -
Cc1ccc(NC(=S)/C(C#N)=C2/Nc3ccccc3S2)cc1 | - | - | - | - | - | 84
COc1cccc(/C=N/Nc2ncnc(N)c2[N+](=O)[O-])c1OC | . | . | . | . | - | .
CC(=O)Nc1ccc(S(=O)(=O)N(Cc2ccccc2)C(C)C)cc1 | . | 84.0 | . | - | - | -
SMILES | EWS-Fli inh | Env fusion inh | AF4-AF9 inh | FN deposition inh | Glyco luc inh | PAX8 inh HTS
CN1CCN(S(=O)(=O)c2ccc(NC(=O)Nc3cccc(Cl)c3)cc2)CC1 | . | . | . | . | - | .
O=C1C(Cl)=C(Nc2ccccc2)C(=O)c2ccccc21 | . | - | - | - | - | -
O=C(CSc1nc2ccccc2s1)N/N=C/c1ccc(C(=O)O)cc1 | - | - | - | 34.6 | - | -
C[C@@H](NC(=O)C[C@@H]1CC[C@@H](NC(=O)Cc2ccccn2)[C@@H](CO)O1)c1ccccc1 | - | - | - | - | . | -
C[C@@H]1CCCCO[C@@H](CN(C)Cc2ccccc2)[C@@H](C)CN([C@@H](C)CO)C(=O)c2cc(NC(=O)CCC(F)(F)F)ccc2O1 | - | - | - | - | . | -
Cc1cc(=O)oc2ccc(OC(=O)CN3C(=O)c4cccc([N+](=O)[O-])c4C3=O)cc12 | - | - | - | - | - | 147
CCc1ccc(C2=NN(CCC(=O)NC(C)c3ccc4c(c3)OCCO4)C(=O)CC2)cc1 (stereo not drawn) | - | - | - | - | - | -
CCNC(=O)Nc1ccc2c(c1)C(=O)N(C)[C@@H]1CC[C@@H](CC(=O)NCC3CCCCC3)O[C@@H]1CO2 | - | 57[16.7 µM] | - | - | . | -
Cc1onc(C(=O)N2CCC(Cc3ccccc3)CC2)c1[N+](=O)[O-] | 59 | - | - | - | - | ?
CCOc1ccc(C(=O)NC(=S)Nc2cccc(S(=O)(=O)NC3=NCCC3)c2)cc1 | 59 | - | - | - | - | -
CCC(=O)Nc1ccc2c(c1)C(=O)N(C)C[C@@H](OC)[C@H](C)CN(C(=O)C1CC1)[C@H](C)CO2 | - | . | - | - | . | -
CC(C)NC(=O)N(C)C[C@@H]1OCCCC[C@@H](C)Oc2ccc(NC(=O)Nc3ccc(C(F)(F)F)cc3)cc2C(=O)N([C@@H](C)CO)C[C@@H]1C | - | - | - | - | . | -
Cc1ccc(NC2=CC(=O)C(=O)c3ccccc32)c(C)c1 | - | 58 | - | - | - | -
C[C@H]1CN([C@@H](C)CO)C(=O)c2cc(NC(=O)CCCN(C)C)ccc2O[C@@H]1CN(C)Cc1ccncc1 | - | - | - | - | . | -
COc1cc(C(=O)NC2CCN(C)CC2)ccc1Nc1ncc2c(n1)N(C1CCCC1)CCC(=O)N2C(C)C | . | . | . | . | 59.3 | .
C[C@@]12C(=O)Nc3ccc(Br)cc3C(=O)N1[C@H]1c3ccccc3OC[C@@H]1[C@@H]2c1ccccc1 | . | . | . | . | 27 | .
C[C@H](CO)N1C[C@H](C)[C@H](CN(C)C(=O)C2CCOCC2)Oc2cc(C#Cc3ccncc3)ccc2S1(=O)=O | - | - | - | . | . | -
COc1ccccc1-c1noc(-c2ccncc2)n1 | . | . | . | . | - | .
O=Cc1cn(-c2ccccc2)nc1-c1ccccc1 | - | - | - | - | - | -
COc1cc(C(=O)NC2CCN(C)CC2)ccc1Nc1ncc2c(n1)N(CCc1ccccc1)CCC(=O)N2C | 54.2 | - | - | - | 62.1 | -
COc1ccc(CN(C)C[C@H]2Oc3c(NC(=O)C4CCOCC4)cccc3C(=O)N([C@H](C)CO)C[C@@H]2C)cc1 | - | . | - | . | . | -
O=C(N[C@@H]1CC[C@H](CCNC(=O)C2CC2)O[C@@H]1CO)c1ccncc1 | - | - | - | . | . | .
